Results from ChEMBL document CHEMBL5233202, “Metabolically stable apelin-analogues, incorporating cyclohexylalanine and homoarginine, as potent apelin receptor activators” (RSC Med Chem, 2021).
Non-standard residues stand in square brackets, D forms with d. Residues, ends and D or L forms follow the SMILES beside them. Phe(4-Br) = N[C@@H](Cc1ccc(Br)cc1)C(=O)O; hArg = N=C(N)NCCCC[C@H](N)C(=O)O; Cha = N[C@@H](CC1CCCCC1)C(=O)O; NMeL = CN[C@@H](CC(C)C)C(=O)O; Nle = CCCC[C@H](N)C(=O)O; Aib = CC(C)(N)C(=O)O

Legend:
Neprilysin (NEP) = Neprilysin (NEP) (Homo sapiens, UniProt P08473); test: Proteolytic stability assessed as recombinant human NEP-mediated compound degradation by measuring half life incubated for 24 hrs by LC-MS analysis; assay type: ADME; conditions: recombinant human neprilysin (NEP)
[1] = Stability in human plasma assessed as half life at 1 mM measured for 24 hrs by LC-MS analysis; assay type: ADME, cell-free
Method in brief: (§1)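 Plasma (20 μL, human or murine) prewarmed to 37 °C, then 5 μL of 1 mM peptide added and incubated at 37 °C. Samples quenched at 1, 3, 6 and 24 h with 6 M GuHCl/80% ACN and Dans-YVG internal standard, centrifuged, solid-phase extracted and analyzed by LC-MS. Peptide/standard peak-area ratio normalized to 0 h; triplicates.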

Apelin receptor [2] = target: T1, Apelin receptor (Homo sapiens, UniProt P35414); test: Activation of recombinant human APJ receptor expressed in rat Chem-5 cells assessed as increase in Ca2+ mobilization by FLIPR Calcium 6-QF fluorescent dye based assay; assay type: cell-based
T1 sequence (P35414 whole entry): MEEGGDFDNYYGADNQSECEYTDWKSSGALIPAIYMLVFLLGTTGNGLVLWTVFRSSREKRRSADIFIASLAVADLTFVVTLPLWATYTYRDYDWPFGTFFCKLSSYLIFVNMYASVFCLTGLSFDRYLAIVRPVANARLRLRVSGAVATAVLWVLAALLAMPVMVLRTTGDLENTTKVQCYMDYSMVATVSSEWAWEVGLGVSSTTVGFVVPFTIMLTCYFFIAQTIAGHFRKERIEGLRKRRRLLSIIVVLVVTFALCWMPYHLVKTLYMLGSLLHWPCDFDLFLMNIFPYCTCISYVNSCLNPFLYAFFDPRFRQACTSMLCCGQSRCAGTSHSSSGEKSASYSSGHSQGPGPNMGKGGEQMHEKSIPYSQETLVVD
Method in brief: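 Frozen Chem-5 cells stably expressing human APJ, thawed per supplier protocol, loaded 1 h with Calcium 6-QF dye in HBSS/20 mM HEPES/0.2% DMSO/2.5 mM probenecid, pH 7.6. Cells washed three times and rested 10 min, then read on FLIPR. Agonist response taken as maximum fluorescence change over baseline. pEC50 from four-parameter logistic fit; triplicates.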

Mus musculus [3] = test: Hypotensive effect in anesthetized wild type mouse assessed as change in mean arterial blood pressure at 1.4 uM/Kg, iv administered via right jugular vein measured for 60 mins; assay type: functional; conditions: 1 h
Method in brief: (§2)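 Anesthetized mice received peptide at 1.4 μM kg−1 body weight, or equal-volume saline, by injection into the right jugular vein (n = 3). HR, MABP, SBP and DBP were recorded from blood pressure traces and reported as mean ± S.E.M.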

Mus musculus [4] = test: Hypotensive effect in anesthetized wild type mouse assessed as total time duration of hypotensive effect at 1.4 uM/Kg, iv administered via right jugular vein measured for 60 mins; assay type: functional; conditions: 1 h; method in brief: as §2
Apelin receptor [5] = target: T2, Apelin receptor (Rattus norvegicus, UniProt Q9JHG3); test: Displacement of [125I]-pyr-1-apelin-13 from EGFP tagged rat apelin receptor expressed in CHO cell membrane incubated for 3 hrs by gamma counter analysis; assay type: cell membranes
T2 sequence (Q9JHG3 whole entry): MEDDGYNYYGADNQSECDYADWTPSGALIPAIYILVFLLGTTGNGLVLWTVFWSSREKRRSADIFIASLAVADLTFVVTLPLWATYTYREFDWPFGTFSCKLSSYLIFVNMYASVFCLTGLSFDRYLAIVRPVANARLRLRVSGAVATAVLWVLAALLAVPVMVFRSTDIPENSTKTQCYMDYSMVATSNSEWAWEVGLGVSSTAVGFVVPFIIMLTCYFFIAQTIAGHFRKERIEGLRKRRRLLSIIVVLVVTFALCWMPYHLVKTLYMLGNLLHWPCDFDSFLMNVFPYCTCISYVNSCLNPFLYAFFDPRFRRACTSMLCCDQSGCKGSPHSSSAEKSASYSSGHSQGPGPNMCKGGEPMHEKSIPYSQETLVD
Method in brief: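 Crude membranes (1 μg/assay) from CHO cells stably expressing wild-type rat APJ-EGFP, incubated 3 h at 20 °C with 0.2 nM [125I]-pyr-1-apelin-13 (Lys8 Bolton–Hunter monoiodinated) and competitor at various concentrations. Binding buffer: 50 mM HEPES, 5 mM MgCl2, 1% BSA, pH 7.5. Quenched with cold buffer, GF/C filtered and washed, gamma counted; triplicates.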

[6] = Stability in mouse plasma assessed as half life at 1 mM measured for 24 hrs by LC-MS analysis; assay type: ADME, cell-free; method in brief: as §1
[7] = Protein binding in pooled human plasma at 100 uM incubated for 3 hrs by equilibrium dialysis method; assay type: ADME, cell-free; conditions: read-out: PPB (converted)
Method in brief: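 Equilibrium dialysis. DMSO stock (1 mM) diluted to 100 μM final in 55% pooled human plasma stabilized with EDTA and MLN-4760, dialyzed against PBS pH 7.4 at 37 °C, 120 rpm, 3 h. Retentate diluted with PBS and dialysate with plasma, then quenched with 10% TFA/acetonitrile. Dans-YVG internal standard added, centrifuged, LC-MS.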

Neprilysin = Neprilysin (Homo sapiens, UniProt P08473); test: Proteolytic stability assessed as recombinant human NEP-mediated compound degradation incubated for 24 hrs by LC-MS analysis; assay type: ADME
Method in brief: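 Recombinant human NEP diluted to 2 ng μL−1 in NEP-B buffer and preincubated 10 min at 37 °C. Peptide (1 mM aqueous solution) added and incubated at 37 °C. Aliquots taken at 0, 2, 10, 20 and 48 h, quenched and quantified by LC-MS; triplicate per time point.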

Chain of Neprilysin (NEP) (P08473 whole entry): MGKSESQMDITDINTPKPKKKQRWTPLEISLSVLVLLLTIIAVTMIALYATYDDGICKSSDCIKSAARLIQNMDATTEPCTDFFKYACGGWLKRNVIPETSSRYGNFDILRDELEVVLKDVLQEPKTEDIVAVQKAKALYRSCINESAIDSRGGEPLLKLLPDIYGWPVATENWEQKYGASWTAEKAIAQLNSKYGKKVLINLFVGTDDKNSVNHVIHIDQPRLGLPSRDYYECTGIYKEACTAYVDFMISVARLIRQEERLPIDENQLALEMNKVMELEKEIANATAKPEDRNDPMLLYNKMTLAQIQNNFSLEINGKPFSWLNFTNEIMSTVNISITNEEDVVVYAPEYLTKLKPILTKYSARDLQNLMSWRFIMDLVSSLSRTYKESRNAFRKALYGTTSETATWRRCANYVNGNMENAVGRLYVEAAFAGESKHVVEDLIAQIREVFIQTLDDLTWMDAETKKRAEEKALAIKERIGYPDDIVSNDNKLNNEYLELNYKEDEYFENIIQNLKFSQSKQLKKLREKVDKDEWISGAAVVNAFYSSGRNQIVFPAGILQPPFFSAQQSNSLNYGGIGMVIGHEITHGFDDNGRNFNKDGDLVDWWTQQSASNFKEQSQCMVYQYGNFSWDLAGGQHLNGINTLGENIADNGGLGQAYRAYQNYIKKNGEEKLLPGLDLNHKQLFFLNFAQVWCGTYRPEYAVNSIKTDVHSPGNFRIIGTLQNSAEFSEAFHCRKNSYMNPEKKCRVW
Chain of Neprilysin (P08473 whole entry): as above

SMILES | half-life (Neprilysin (NEP)) [h] | half-life at 1000 µM [1] [h] | EC50 (Apelin receptor [2]) [nM] | Activity (Mus musculus [3]) [mmHg] | Time (Mus musculus [4]) [min] | Ki (Apelin receptor [5]) [nM] | half-life at 1000 µM [6] [h] | fraction unbound at 3 h, 100 µM [7] | Stability (Neprilysin)
CCCC[C@H](NC(=O)[C@@H]1CCCN1C(=O)CNC(=O)[C@H](CCCCN)NC(=O)[C@H](Cc1c[nH]cn1)NC(=O)[C@H](CO)NC(=O)[C@H](CC(C)C)N(C)C(=O)[C@H](CCCNC(=N)N)NC(=O)[C@@H]1CCCN1C(=O)[C@H](CCCNC(=N)N)NC(=O)[C@@H]1CCC(=O)N1)C(=O)NC(C)(C)C(=O)N[C@@H](Cc1ccc(Br)cc1)C(=O)O | 40.3 | 3.54 | 6.76 | 9.52 | 26 |  |  |  | 
CCCC[C@H](NC(=O)[C@@H]1CCCN1C(=O)CNC(=O)[C@H](CCCCN)NC(=O)[C@H](Cc1c[nH]cn1)NC(=O)[C@H](CO)NC(=O)[C@H](CC(C)C)NC(=O)[C@H](CCCNC(=N)N)NC(=O)[C@@H]1CCCN1C(=O)[C@H](CCCNC(=N)N)NC(=O)[C@@H]1CCC(=O)N1)C(=O)NC(C)(C)C(=O)N[C@@H](Cc1ccc(Br)cc1)C(=O)O | 10.3 | 0.81 | 4.27 | 23.88 | 60 |  |  |  | 
CCCC[C@H](NC(=O)[C@@H]1CCCN1C(=O)CNC(=O)[C@H](CCCCN)NC(=O)[C@H](Cc1c[nH]cn1)NC(=O)[C@H](CO)NC(=O)[C@H](CC(C)C)NC(=O)[C@H](CCCCNC(=N)N)NC(=O)[C@@H]1CCCN1C(=O)[C@H](CCCNC(=N)N)NC(=O)[C@@H]1CCC(=O)N1)C(=O)NC(C)(C)C(=O)N[C@@H](Cc1ccc(Br)cc1)C(=O)O | 19 | 1.31 | 2.19 | 26.44 | 60 | 0.676 |  |  | 
CCCC[C@H](NC(=O)[C@@H]1CCCN1C(=O)CNC(=O)[C@H](CCCCN)NC(=O)[C@H](Cc1c[nH]cn1)NC(=O)[C@H](CO)NC(=O)[C@H](CC1CCCCC1)NC(=O)[C@H](CCCCNC(=N)N)NC(=O)[C@@H]1CCCN1C(=O)[C@H](CCCNC(=N)N)NC(=O)[C@@H]1CCC(=O)N1)C(=O)NC(C)(C)C(=O)N[C@@H](Cc1ccc(Br)cc1)C(=O)O | 21.9 | 2.58 | 3.72 | 15.33 | 57 | 0.372 |  |  | 
CCCC[C@H](NC(=O)[C@@H]1CCCN1C(=O)CNC(=O)[C@H](CCCCN)NC(=O)[C@H](Cc1c[nH]cn1)NC(=O)[C@H](CO)NC(=O)[C@H](CC1CCCCC1)NC(=O)[C@H](CCCNC(=N)N)NC(=O)[C@@H]1CCCN1C(=O)[C@H](CCCNC(=N)N)NC(=O)[C@@H]1CCC(=O)N1)C(=O)NC(C)(C)C(=O)N[C@@H](Cc1ccc(Br)cc1)C(=O)O | 22.1 | 1.77 | 2.4 | 0.23 | 15 | 0.575 |  |  | 
CCCC[C@H](NC(=O)[C@@H]1CCCN1C(=O)CNC(=O)[C@H](CCCCN)NC(=O)[C@H](Cc1c[nH]cn1)NC(=O)[C@H](CO)NC(=O)[C@H](CC1CCCCC1)NC(=O)[C@H](CCCNC(=N)N)NC(=O)[C@@H]1CCCN1C(=O)[C@H](CCCNC(=N)N)NC(=O)[C@H](CCC(N)=O)NC(=O)[C@H](CCCNC(=N)N)NC(=O)[C@H](CCCNC(=N)N)NC(=O)[C@H](Cc1ccccc1)NC(=O)[C@@H](N)CCCCN)C(=O)NC(C)(C)C(=O)N[C@@H](Cc1ccc(Br)cc1)C(=O)O (H-KFRRQRPR[Cha]SHKGP[Nle][Aib][Phe(4-Br)]-OH) | 47 | 4.34 | 3.8 | 19.72 | 60 | 1.58 |  |  | 
CCCC[C@H](NC(=O)[C@@H]1CCCN1C(=O)CNC(=O)[C@H](CCCCN)NC(=O)[C@H](Cc1c[nH]cn1)NC(=O)[C@H](CO)NC(=O)[C@H](CC(C)C)N(C)C(=O)[C@H](CCCNC(=N)N)NC(=O)[C@@H]1CCCN1C(=O)[C@H](CCCNC(=N)N)NC(=O)[C@H](CCC(N)=O)NC(=O)[C@H](CCCNC(=N)N)NC(=O)[C@H](CCCNC(=N)N)NC(=O)[C@H](Cc1ccccc1)NC(=O)[C@@H](N)CCCCN)C(=O)NC(C)(C)C(=O)N[C@@H](Cc1ccc(Br)cc1)C(=O)O (H-KFRRQRPR[NMeL]SHKGP[Nle][Aib][Phe(4-Br)]-OH) | > 48 | 8.29 | 2.75 | 31.98 | 60 |  | 0.99 | 0.45 | 
CCCC[C@H](NC(=O)[C@@H]1CCCN1C(=O)CNC(=O)[C@H](CCCCN)NC(=O)[C@H](Cc1c[nH]cn1)NC(=O)[C@H](CO)NC(=O)[C@H](CC(C)C)NC(=O)[C@H](CCCCNC(=N)N)NC(=O)[C@@H]1CCCN1C(=O)[C@H](CCCNC(=N)N)NC(=O)[C@H](CCC(N)=O)NC(=O)[C@H](CCCNC(=N)N)NC(=O)[C@H](CCCNC(=N)N)NC(=O)[C@H](Cc1ccccc1)NC(=O)[C@@H](N)CCCCN)C(=O)NC(C)(C)C(=O)N[C@@H](Cc1ccc(Br)cc1)C(=O)O (H-KFRRQRP[hArg]LSHKGP[Nle][Aib][Phe(4-Br)]-OH) | 40.6 | 3.06 | 6.76 | 40.45 | 60 | 0.832 |  |  | 
CCCC[C@H](NC(=O)[C@@H]1CCCN1C(=O)CNC(=O)[C@H](CCCCN)NC(=O)[C@H](Cc1c[nH]cn1)NC(=O)[C@H](CO)NC(=O)[C@H](CC1CCCCC1)NC(=O)[C@H](CCCCNC(=N)N)NC(=O)[C@@H]1CCCN1C(=O)[C@H](CCCNC(=N)N)NC(=O)[C@H](CCC(N)=O)NC(=O)[C@H](CCCNC(=N)N)NC(=O)[C@H](CCCNC(=N)N)NC(=O)[C@H](Cc1ccccc1)NC(=O)[C@@H](N)CCCCN)C(=O)NC(C)(C)C(=O)N[C@@H](Cc1ccc(Br)cc1)C(=O)O (H-KFRRQRP[hArg][Cha]SHKGP[Nle][Aib][Phe(4-Br)]-OH) | 46.4 | 6.28 | 4.37 | 44.9 | 60 | 1.1 | 0.52 | 0.35 | 
CCCC[C@H](NC(=O)[C@@H]1CCCN1C(=O)CNC(=O)[C@H](CCCCN)NC(=O)[C@H](Cc1c[nH]cn1)NC(=O)[C@H](CO)NC(=O)[C@H](CC(C)C)N(C)C(=O)[C@H](CCCCNC(=N)N)NC(=O)[C@@H]1CCCN1C(=O)[C@H](CCCNC(=N)N)NC(=O)[C@H](CCC(N)=O)NC(=O)[C@H](CCCNC(=N)N)NC(=O)[C@H](CCCNC(=N)N)NC(=O)[C@H](Cc1ccccc1)NC(=O)[C@@H](N)CCCCN)C(=O)NC(C)(C)C(=O)N[C@@H](Cc1ccc(Br)cc1)C(=O)O (H-KFRRQRP[hArg][NMeL]SHKGP[Nle][Aib][Phe(4-Br)]-OH) |  | 5.63 | 275 | 34.69 | 60 | 1.41 | 0.38 |  | Stable
